Measurements from ChEMBL document CHEMBL1806425, “Design and synthesis of 4-amino-2-phenylquinazolines as novel topoisomerase I inhibitors with molecular modeling” (Bioorg Med Chem, 2011).
Values after ≈ are worked out from the molar mass of the structure shown. Active and inactive are the calls of the source. The rule behind the calls is not given here.

Key:
Bos taurus [1] = species: Bos taurus; assay: Inhibition of calf thymus DNA topoisomerase I assessed as relaxation of supercoiled DNA pBR322 at 100 ug/ml after 30 mins by agarose gel electrophoresis relative to camptothecin
Outline: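 Relaxation of 200 ng pBR322 supercoiled plasmid by 2 units calf thymus topo I, incubated with or without compound (20 mM DMSO stocks) for 30 min at 37 °C. Buffer: 35 mM Tris–HCl pH 8.0, 72 mM KCl, 5 mM MgCl2, 5 mM DTT, 2 mM spermidine, 0.01% BSA. The reaction was stopped with SDS/glycerol dye, then run on 1% agarose in TAE at 15 V for 6 h and stained.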

SK-OV-3 = assay: Cytotoxicity against human SKOV3 cells by sulforhodamine B assay; assay type: functional, cell-based
SK-MEL-2 = assay: Cytotoxicity against human SK-MEL-2 cells by sulforhodamine B assay; assay type: functional, cell-based
HCT-15 = assay: Cytotoxicity against human HCT15 cells by sulforhodamine B assay; assay type: functional, cell-based
A549 = assay: Cytotoxicity against human A549 cells by sulforhodamine B assay; assay type: functional, cell-based
Bos taurus [2] = species: Bos taurus; assay: Inhibition of calf thymus DNA topoisomerase I assessed as relaxation of supercoiled DNA pBR322 at 10 to 100 ug/ml after 30 mins by agarose gel electrophoresis
Outline: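 Relaxation of supercoiled pBR322 plasmid DNA (200 ng) by 2 units calf thymus topo I, incubated with or without compound at 37 °C for 30 min. Buffer: 35 mM Tris–HCl pH 8.0, 72 mM KCl, 5 mM MgCl2, 5 mM DTT, 2 mM spermidine, 0.01% BSA. Stopped with SDS/dye/glycerol solution. Run on 1% agarose gel in TAE at 15 V for 6 h, then stained. Compound stocks were 20 mM in DMSO.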

Compound	inhibition (Bos taurus [1])	IC50 (SK-OV-3) [µg/mL]	IC50 (SK-MEL-2) [µg/mL]	IC50 (HCT-15) [µg/mL]	IC50 (A549) [µg/mL]	inhibition (Bos taurus [2])
CN1CCCN(c2nc(-c3ccccc3)nc3ccccc23)CC1	Active	26.1 (≈ 82 µM)	36.5 (≈ 115 µM)	20.1 (≈ 63.1 µM)	24.1 (≈ 75.7 µM)	–
c1ccc(-c2nc(NC3CCCCC3)c3ccccc3n2)cc1	Active	9.82 (≈ 32.4 µM)	9.63 (≈ 31.7 µM)	2.76 (≈ 9.1 µM)	7.23 (≈ 23.8 µM)	–
Cl.c1ccc(CNc2nc(-c3ccccc3)nc3ccccc23)cc1	–	9.5	15.8	6.13	9.79	–
CC[C@@]1(O)C(=O)OCc2c1cc1n(c2=O)Cc2cc3ccccc3nc2-1 [CAMPTOTHECIN]	–	1.54 (≈ 4.42 µM)	6.88 (≈ 19.7 µM)	0.096 (≈ 0.276 µM)	0.072 (≈ 0.207 µM)	Active
CN(C)CCN(C)c1nc(-c2ccccc2)nc2ccccc12	Active	25.5 (≈ 83.3 µM)	28.9 (≈ 94.4 µM)	26.5 (≈ 86.4 µM)	28.1 (≈ 91.8 µM)	–
CC(C)Nc1nc(-c2ccccc2)nc2ccccc12	Active	16.9 (≈ 64.2 µM)	16.5 (≈ 62.5 µM)	4.11 (≈ 15.6 µM)	7.53 (≈ 28.6 µM)	–
c1ccc(CNc2nc(-c3ccccc3)nc3ccccc23)cc1	–	31.7 (≈ 102 µM)	31.2 (≈ 100 µM)	13.9 (≈ 44.7 µM)	15.1 (≈ 48.6 µM)	–
COCCNc1nc(-c2ccccc2)nc2ccccc12	Active	22.9 (≈ 82 µM)	27.6 (≈ 98.9 µM)	26.8 (≈ 96.1 µM)	27.4 (≈ 98.3 µM)	–
COc1cccc2c1C(=O)c1c(O)c3c(c(O)c1C2=O)C[C@@](O)(C(=O)CO)C[C@@H]3O[C@H]1C[C@H](N)[C@H](O)[C@H](C)O1 [DOXORUBICIN]	–	0.08 (≈ 0.147 µM)	0.09 (≈ 0.166 µM)	0.05 (≈ 0.092 µM)	–	–
c1ccc(-c2nc(N3CCOCC3)c3ccccc3n2)cc1	Active	57 (≈ 196 µM)	65.2 (≈ 224 µM)	51.8 (≈ 178 µM)	52.8 (≈ 181 µM)	–
CNc1nc(-c2ccccc2)nc2ccccc12	inactive	33.6 (≈ 143 µM)	24.4 (≈ 104 µM)	21.2 (≈ 90 µM)	29.3 (≈ 125 µM)	–
CN1CCN(c2nc(-c3ccccc3)nc3ccccc23)CC1	Active	26.8 (≈ 88.2 µM)	37 (≈ 122 µM)	22.4 (≈ 73.5 µM)	26.9 (≈ 88.3 µM)	–
CCOC(=O)CCNc1nc(-c2ccccc2)nc2ccccc12.Cl	inactive	> 100	> 100	> 100	> 100	–
COC(=O)CNc1nc(-c2ccccc2)nc2ccccc12	Active	35.5 (≈ 121 µM)	37.6 (≈ 128 µM)	37.5 (≈ 128 µM)	36.3 (≈ 124 µM)	–
